{
  "source": "ChEMBL document CHEMBL1122583",
  "about": "“Structure-activity relationships among DNA gyrase inhibitors. Synthesis and biological evaluation of 1,2-dihydro-4, 4-dimethyl-1-oxo-2-naphthalenecarboxylic acids as 1-carba bioisosteres of oxolinic acid” (1984)",
  "key": {"Candida albicans": {"tested_on": "Candida albicans", "assay": "In vitro antifungal activity against Candida albicans (ATCC 10231)", "format": "functional"}, "Klebsiella pneumoniae": {"tested_on": "Klebsiella pneumoniae", "assay": "In vitro antifungal activity against Klebsiella pneumoniae AD (ATCC 10031)", "format": "functional"}, "[1]": {"tested_on": "Mycolicibacterium smegmatis", "assay": "In vitro antifungal activity against Mycobacterium smegmatis (ATCC 607)", "format": "functional"}, "Escherichia coli": {"tested_on": "Escherichia coli", "assay": "In vitro antifungal activity against Escherichia coli (ATCC 9637)", "format": "functional"}, "[2]": {"tested_on": "Salmonella enterica subsp. enterica serovar Gallinarum", "assay": "In vitro antifungal activity against Salmonella gallinarum (ATCC 9184)", "format": "functional"}, "Nucleic Acid": {"tested_on": "Nucleic Acid", "assay": "In vitro DNA gyrase inhibition activity", "format": "nucleic-acid assay", "outline": "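DNA gyrase holoenzyme, purified using a heparin-Sepharose affinity column in place of the DEAE-cellulose step. Supercoiling of relaxed ColE1 plasmid was run on 1% agarose horizontal gels. Relaxed and supercoiled bands were quantified by densitometry of photographic negatives. Because inhibition is noncompetitive, Ki was taken as the concentration giving 50% inhibition of supercoil band formation.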"}, "Staphylococcus aureus": {"tested_on": "Staphylococcus aureus", "assay": "In vitro antifungal activity against Staphylococcus aureus (ATCC 13709)", "format": "functional"}},
  "data": [
    {"smiles": "CC1(C)C=C(C(=O)O)C(=O)c2cc3c(cc21)CCO3", "values": [
      {"measurement": "MIC", "setting": "Candida albicans", "value": "> 500", "unit": "µg/mL"},
      {"measurement": "MIC", "setting": "Klebsiella pneumoniae", "value": "> 500", "unit": "µg/mL"},
      {"measurement": "MIC", "setting": "[1]", "value": 500, "unit": "µg/mL"},
      {"measurement": "MIC", "setting": "Escherichia coli", "value": "> 500", "unit": "µg/mL"},
      {"measurement": "MIC", "setting": "[2]", "value": 500, "unit": "µg/mL"},
      {"measurement": "Ki (concentration giving 50% inhibition of gyrase supercoiling)", "setting": "Nucleic Acid", "value": 300, "unit": "µg/mL"},
      {"measurement": "MIC", "setting": "Staphylococcus aureus", "value": 500, "unit": "µg/mL"}
    ]},
    {"smiles": "COc1cc2c(cc1OC)C(C)(C)C=C(C(=O)O)C2=O", "values": [
      {"measurement": "MIC", "setting": "Candida albicans", "value": "> 100", "unit": "µg/mL"},
      {"measurement": "MIC", "setting": "Klebsiella pneumoniae", "value": "> 100", "unit": "µg/mL"},
      {"measurement": "MIC", "setting": "[1]", "value": "> 100", "unit": "µg/mL"},
      {"measurement": "MIC", "setting": "Escherichia coli", "value": "> 100", "unit": "µg/mL"},
      {"measurement": "MIC", "setting": "[2]", "value": "> 100", "unit": "µg/mL"},
      {"measurement": "Ki (concentration giving 50% inhibition of gyrase supercoiling)", "setting": "Nucleic Acid", "value": "> 1000", "unit": "µg/mL"},
      {"measurement": "MIC", "setting": "Staphylococcus aureus", "value": "> 100", "unit": "µg/mL"}
    ]},
    {"smiles": "CC1(C)C=C(C(=O)O)C(=O)c2cc3c(cc21)OCO3", "values": [
      {"measurement": "MIC", "setting": "Candida albicans", "value": "> 500", "unit": "µg/mL"},
      {"measurement": "MIC", "setting": "Klebsiella pneumoniae", "value": "> 500", "unit": "µg/mL"},
      {"measurement": "MIC", "setting": "[1]", "value": 500, "unit": "µg/mL"},
      {"measurement": "MIC", "setting": "Escherichia coli", "value": "> 500", "unit": "µg/mL"},
      {"measurement": "MIC", "setting": "[2]", "value": 500, "unit": "µg/mL"},
      {"measurement": "Ki (concentration giving 50% inhibition of gyrase supercoiling)", "setting": "Nucleic Acid", "value": 300, "unit": "µg/mL"},
      {"measurement": "MIC", "setting": "Staphylococcus aureus", "value": 500, "unit": "µg/mL"}
    ]},
    {"smiles": "CC1(C)C=C(C(=O)O)C(=O)c2ccc3c(c21)OCC3", "values": [
      {"measurement": "MIC", "setting": "Candida albicans", "value": "> 100", "unit": "µg/mL"},
      {"measurement": "MIC", "setting": "Klebsiella pneumoniae", "value": "> 100", "unit": "µg/mL"},
      {"measurement": "MIC", "setting": "[1]", "value": "> 100", "unit": "µg/mL"},
      {"measurement": "MIC", "setting": "Escherichia coli", "value": "> 100", "unit": "µg/mL"},
      {"measurement": "MIC", "setting": "[2]", "value": "> 100", "unit": "µg/mL"},
      {"measurement": "Ki (concentration giving 50% inhibition of gyrase supercoiling)", "setting": "Nucleic Acid", "value": 300, "unit": "µg/mL"},
      {"measurement": "MIC", "setting": "Staphylococcus aureus", "value": "> 100", "unit": "µg/mL"}
    ]},
    {"smiles": "CCn1cc(C(=O)O)c(=O)c2cc3c(cc21)OCO3", "note": "[OXOLINIC ACID]", "values": [
      {"measurement": "MIC", "setting": "Candida albicans", "value": "> 100", "unit": "µg/mL"},
      {"measurement": "MIC", "setting": "Klebsiella pneumoniae", "value": "< 0.1", "unit": "µg/mL"},
      {"measurement": "MIC", "setting": "[1]", "value": 50, "unit": "µg/mL"},
      {"measurement": "MIC", "setting": "Escherichia coli", "value": 0.78, "unit": "µg/mL"},
      {"measurement": "MIC", "setting": "[2]", "value": 0.78, "unit": "µg/mL"},
      {"measurement": "MIC", "setting": "Staphylococcus aureus", "value": 3.13, "unit": "µg/mL"}
    ]},
    {"smiles": "CCn1cc(C(=O)O)c(=O)c2ccc(C)nc21", "note": "[NALIDIXIC ACID]", "values": [
      {"measurement": "MIC", "setting": "Candida albicans", "value": "> 100", "unit": "µg/mL"},
      {"measurement": "MIC", "setting": "Klebsiella pneumoniae", "value": 3.13, "unit": "µg/mL"},
      {"measurement": "MIC", "setting": "[1]", "value": "> 100", "unit": "µg/mL"},
      {"measurement": "MIC", "setting": "Escherichia coli", "value": 12.5, "unit": "µg/mL"},
      {"measurement": "MIC", "setting": "[2]", "value": 12.5, "unit": "µg/mL"},
      {"measurement": "MIC", "setting": "Staphylococcus aureus", "value": 100, "unit": "µg/mL"}
    ]},
    {"smiles": "CC1(C)C=C(C(=O)O)C(=O)c2ccccc21", "values": [
      {"measurement": "MIC", "setting": "Candida albicans", "value": "> 250", "unit": "µg/mL"},
      {"measurement": "MIC", "setting": "Klebsiella pneumoniae", "value": "> 250", "unit": "µg/mL"},
      {"measurement": "MIC", "setting": "[1]", "value": 50, "unit": "µg/mL"},
      {"measurement": "MIC", "setting": "Escherichia coli", "value": "> 250", "unit": "µg/mL"},
      {"measurement": "MIC", "setting": "[2]", "value": 50, "unit": "µg/mL"},
      {"measurement": "Ki (concentration giving 50% inhibition of gyrase supercoiling)", "setting": "Nucleic Acid", "value": 2000, "unit": "µg/mL"},
      {"measurement": "MIC", "setting": "Staphylococcus aureus", "value": 6.25, "unit": "µg/mL"}
    ]}
  ]
}
